Assay results published in ChEMBL document CHEMBL2434966, “Novel N-4-piperazinyl-ciprofloxacin-chalcone hybrids: synthesis, physicochemical properties, anticancer and topoisomerase I and II inhibitory activity” (Eur J Med Chem, 2013).
Values after ≈ are worked out from the molar mass of the structure shown.

Legend:
[1] = Aqueous solubility of the compound at pH 6.9 by UV spectroscopic analysis; type: physicochemical; details: aqueous solution
In short: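 Excess solid (10 mg) shaken in buffer at pH 6.9 or 7.8, 37 °C. The filtrate was diluted into the linear calibration range and dissolved drug measured by UV absorbance at λmax 272 nm. Values are the average of at least three agreeing independent measurements.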

MDA-MB-468 = assay: Growth inhibition of human MDA-MB-468 cells after 48 hrs by sulforhodamine B assay; type: functional; details: MDA-MB-468, 48 h
In short: (§1)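 NCI five-dose screen on the full 60-cell-line panel. Cells were given 10-fold dilutions from 10^-4 to 10^-8 M with continuous 48 h exposure, and growth was read by SRB staining. Percent growth was taken from time-zero, control and treated absorbances. GI50, TGI and LC50 were then derived, the GI50 being the concentration that gives a 50% lower net protein increase than control.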

BT-549 = assay: Growth inhibition of human BT549 cells after 48 hrs by sulforhodamine B assay; type: functional; details: BT-549, 48 h
In short: (§2)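 NCI 60-panel five-dose test at 10-fold dilutions, 10^-4 to 10^-8 M, with 48 h continuous exposure and SRB protein read-out. Percent growth derived from time-zero, untreated-control and treated absorbances. GI50 is the concentration where [(Ti-Tz)/(C-Tz)]×100 = 50. TGI is taken at Ti = Tz. LC50 is taken at [(Ti-Tz)/Tz]×100 = -50.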

UO-31 = assay: Growth inhibition of human UO31 cells after 48 hrs by sulforhodamine B assay; type: functional; details: UO-31, 48 h
In short: (§3)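 NCI 60-cell panel, five concentrations (10-fold dilutions, 0.01–100 µM), 48 h continuous exposure; SRB protein stain read spectrophotometrically. Percent growth from time-zero, untreated-control and treated absorbances. GI50 is the concentration giving 50% lower net protein increase than control. Values beyond the tested range are reported as more or less than the highest or lowest concentration.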

TK-10 [2] = assay: Growth inhibition of human TK10 cells after 48 hrs by sulforhodamine B assay; type: functional; details: TK-10, 48 h; for CC50: read-out: LC50 (the source's name); in short: as §3
OVCAR-5 [3] = assay: Growth inhibition of human OVCAR5 cells after 48 hrs by sulforhodamine B assay; type: functional; details: OVCAR-5, 48 h; in short: as §1
SK-MEL-5 = assay: Growth inhibition of human SK-MEL-5 cells after 48 hrs by sulforhodamine B assay; type: functional; details: SK-MEL-5, 48 h; for CC50: read-out: LC50 (the source's name); in short: as §1
M14 = assay: Growth inhibition of human M14 cells after 48 hrs by sulforhodamine B assay; type: functional; details: M14, 48 h; in short: as §2
SNB-19 = assay: Growth inhibition of human SNB19 cells after 48 hrs by sulforhodamine B assay; type: functional; details: SNB-19, 48 h; in short: as §3
HT-29 = assay: Growth inhibition of human HT-29 cells after 48 hrs by sulforhodamine B assay; type: functional; details: HT-29, 48 h; for CC50: read-out: LC50 (the source's name); in short: as §2
COLO 205 = assay: Growth inhibition of human COLO205 cells after 48 hrs by sulforhodamine B assay; type: functional; details: COLO 205, 48 h; in short: as §2
NCI-H522 = assay: Growth inhibition of human NCI-H522 cells after 48 hrs by sulforhodamine B assay; type: functional; details: NCI-H522, 48 h; for CC50: read-out: LC50 (the source's name); in short: as §1
NCI-H23 = assay: Growth inhibition of human NCI-H23 cells after 48 hrs by sulforhodamine B assay; type: functional; details: NCI-H23, 48 h; for CC50: read-out: LC50 (the source's name); in short: as §1
A549 = assay: Growth inhibition of human A549/ATCC cells after 48 hrs by sulforhodamine B assay; type: functional; details: A549, 48 h; in short: as §2
TK-10 [4] = assay: Growth inhibition of human TK10 cells assessed as cell growth at 10^-5 M after 48 hrs by sulforhodamine B assay; type: functional; details: TK-10, 48 h, read-out: Activity
In short: (§4)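 NCI primary one-dose screen: single concentration of 10^-5 M added to culture, 48 h incubation, SRB protein-dye endpoint. Percent growth of treated cells measured spectrophotometrically against untreated controls.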

OVCAR-5 [5] = assay: Growth inhibition of human OVCAR5 cells assessed as cell growth at 10^-5 M after 48 hrs by sulforhodamine B assay; type: functional; details: OVCAR-5, 48 h, read-out: Activity
In short: (§5)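 NCI 60-cell-line primary one-dose screen. Cells were exposed to a single 10^-5 M concentration for 48 h. The end point was sulforhodamine B protein staining, read spectrophotometrically. Results are reported as percent growth of treated cells relative to untreated control cells.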

LOX IMVI = assay: Growth inhibition of human LOXIMVI cells assessed as cell growth at 10^-5 M after 48 hrs by sulforhodamine B assay; type: functional; details: read-out: Activity
In short: (§6)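 NCI 60-cell-line primary screen. Single concentration of 10^-5 M, 48 h incubation. End point by sulforhodamine B protein staining read spectrophotometrically. Reported as percent growth of treated cells relative to untreated control cells.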

SNB-75 = assay: Growth inhibition of human SNB75 cells assessed as cell growth at 10^-5 M after 48 hrs by sulforhodamine B assay; type: functional; details: SNB-75, 48 h, read-out: Activity; in short: as §4
SF-268 = assay: Growth inhibition of human SF268 cells assessed as cell growth at 10^-5 M after 48 hrs by sulforhodamine B assay; type: functional; details: SF-268, 48 h, read-out: Activity; in short: as §5
SW-620 = assay: Growth inhibition of human SW620 cells assessed as cell growth at 10^-5 M after 48 hrs by sulforhodamine B assay; type: functional; details: SW-620, 48 h, read-out: Activity; in short: as §4
HCT-116 = assay: Growth inhibition of human HCT116 cells assessed as cell growth at 10^-5 M after 48 hrs by sulforhodamine B assay; type: functional; details: HCT-116, 48 h, read-out: Activity; in short: as §6
RPMI-8226 = assay: Growth inhibition of human RPMI8226 cells assessed as cell growth at 10^-5 M after 48 hrs by sulforhodamine B assay; type: functional; details: RPMI-8226, 48 h, read-out: Activity; in short: as §5
K562 = assay: Growth inhibition of human K562 cells assessed as cell growth at 10^-5 M after 48 hrs by sulforhodamine B assay; type: functional; details: K562, 48 h, read-out: Activity; in short: as §6
HL-60(TB) = assay: Growth inhibition of human HL-60(TB) cells assessed as cell growth at 10^-5 M after 48 hrs by sulforhodamine B assay; type: functional; details: HL-60, 48 h, read-out: Activity
In short: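 NCI one-dose primary screen: compound added once at 10^-5 M, cultures incubated 48 h, end point by SRB protein-binding dye. Result given as percent growth of treated cells relative to untreated control cells, measured spectrophotometrically.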

COc1cc(/C=C/C(=O)c2ccc(NC(=O)CN3CCN(c4cc5c(cc4F)c(=O)c(C(=O)O)cn5C4CC4)CC3)cc2)cc(OC)c1OC showed a solubility [1] of 2.13 µg/mL (≈ 3.11 µM), a GI50 (MDA-MB-468) of 0.33 µM and an LC50 (concentration killing 50% of starting cells) (MDA-MB-468) of 40.7 µM. For the same molecule, the TGI (MDA-MB-468) was 1.78 µM, the GI50 (BT-549) was 0.3 µM and the LC50 (concentration giving 50% net cell kill) (BT-549) was 6.98 µM. The TGI (BT-549) was 1.17 µM, the GI50 (UO-31) was 1.17 µM and the LC50 (concentration killing 50% of cells) (UO-31) was over 100 µM. It also gave a TGI (UO-31) of 6.8 µM, a GI50 (TK-10 [2]) of 1.29 µM and a TGI (TK-10 [2]) of 16.5 µM. For the same molecule, the CC50 (TK-10 [2]) was over 100 µM, the GI50 (OVCAR-5 [3]) was 1.87 µM and the LC50 (OVCAR-5 [3]) was over 100 µM. It also gave a TGI (OVCAR-5 [3]) of 7.36 µM, a GI50 (SK-MEL-5) of 1.06 µM and a TGI (SK-MEL-5) of 4.06 µM. The CC50 (SK-MEL-5) was over 100 µM, the GI50 (M14) was 0.77 µM and the LC50 (concentration giving 50% net cell kill) (M14) was over 100 µM. The TGI (M14) was 7.16 µM, the GI50 (SNB-19) was 2.78 µM and the LC50 (SNB-19) was over 100 µM. For the same molecule, the TGI (SNB-19) was over 100 µM, the GI50 (HT-29) was 0.23 µM and the TGI (HT-29) was 0.63 µM. It also gave a CC50 (HT-29) of 9.13 µM, a GI50 (COLO 205) of 1.62 µM and an LC50 (lethal concentration, 50% net cell kill) (COLO 205) of over 100 µM. The TGI (COLO 205) was 15.4 µM, the GI50 (NCI-H522) was 0.66 µM and the TGI (NCI-H522) was 3.19 µM. It also gave a CC50 (NCI-H522) of 17.9 µM, a GI50 (NCI-H23) of 0.56 µM and a TGI (NCI-H23) of 2.91 µM. For the same molecule, the CC50 (NCI-H23) was 14.2 µM, the GI50 (A549) was 0.37 µM and the LC50 (concentration giving 50% net cell kill) (A549) was over 100 µM. The TGI (A549) was 2.14 µM, the growth at 10 µM (TK-10 [4]) was 19.1% and the growth at 10 µM (OVCAR-5 [5]) was 16.9%. The growth at 10 µM (LOX IMVI) was -54.7%, the growth at 10 µM (SNB-75) was 76.6% and the growth at 10 µM (SF-268) was -1.11%. It also gave a growth at 10 µM (SW-620) of 6.38%, a growth at 10 µM (HCT-116) of -88.2% and a growth at 10 µM (RPMI-8226) of -18.8%. It also gave a growth at 10 µM (K562) of 1.66% and a growth at 10 µM (HL-60(TB)) of -33.7%.
O=C(CN1CCN(c2cc3c(cc2F)c(=O)c(C(=O)O)cn3C2CC2)CC1)Nc1ccc(C(=O)/C=C/c2ccccc2)cc1 showed a solubility [1] of 2.73 µg/mL (≈ 4.59 µM), a GI50 (MDA-MB-468) of 2.45 µM and an LC50 (concentration killing 50% of starting cells) (MDA-MB-468) of over 100 µM. The TGI (MDA-MB-468) was 23.2 µM, the GI50 (BT-549) was 3.56 µM and the LC50 (concentration giving 50% net cell kill) (BT-549) was over 100 µM. For the same molecule, the TGI (BT-549) was over 100 µM, the GI50 (UO-31) was 2.78 µM and the LC50 (concentration killing 50% of cells) (UO-31) was over 100 µM. For the same molecule, the TGI (UO-31) was 45.4 µM, the GI50 (TK-10 [2]) was 4.19 µM and the TGI (TK-10 [2]) was over 100 µM. For the same molecule, the CC50 (TK-10 [2]) was over 100 µM, the GI50 (OVCAR-5 [3]) was 5.35 µM and the LC50 (OVCAR-5 [3]) was over 100 µM. For the same molecule, the TGI (OVCAR-5 [3]) was over 100 µM, the GI50 (SK-MEL-5) was 2.74 µM and the TGI (SK-MEL-5) was 13 µM. It also gave a CC50 (SK-MEL-5) of over 100 µM, a GI50 (M14) of 5.22 µM and an LC50 (concentration giving 50% net cell kill) (M14) of over 100 µM. It also gave a TGI (M14) of over 100 µM, a GI50 (SNB-19) of 3.05 µM and an LC50 (SNB-19) of over 100 µM. It also gave a TGI (SNB-19) of over 100 µM, a GI50 (HT-29) of 2.99 µM and a TGI (HT-29) of 10.3 µM. The CC50 (HT-29) was over 100 µM, the GI50 (COLO 205) was 36.3 µM and the LC50 (lethal concentration, 50% net cell kill) (COLO 205) was over 100 µM. It also gave a TGI (COLO 205) of over 100 µM, a GI50 (NCI-H522) of 1.7 µM and a TGI (NCI-H522) of 7.78 µM. The CC50 (NCI-H522) was over 100 µM, the GI50 (NCI-H23) was 2.48 µM and the TGI (NCI-H23) was 14.3 µM. It also gave a CC50 (NCI-H23) of over 100 µM, a GI50 (A549) of 2.41 µM and an LC50 (concentration giving 50% net cell kill) (A549) of over 100 µM. For the same molecule, the growth at 10 µM (TK-10 [4]) was 39.9%, the growth at 10 µM (OVCAR-5 [5]) was 82.6% and the growth at 10 µM (LOX IMVI) was 5.67%. It also gave a growth at 10 µM (SNB-75) of 61.8%, a growth at 10 µM (SF-268) of 37% and a growth at 10 µM (SW-620) of 41%. It also gave a growth at 10 µM (HCT-116) of -83.6%, a growth at 10 µM (RPMI-8226) of 2.45% and a growth at 10 µM (K562) of 14.2%. For the same molecule, the growth at 10 µM (HL-60(TB)) was 40.9%.
